The text below walks through data of ChEMBL document CHEMBL4373653, “FgaPT2, a biocatalytic tool for alkyl-diversification of indole natural products” (Medchemcomm, 2019).

The source made the active and inactive calls. The calls are words filed in the database; no cut-off is given here.

For series [1], the target named is T1, Tryptophan dimethylallyltransferase (Neosartorya fumigata (strain ATCC MYA-4609 / Af293 / CBS 101355 / FGSCA1100) (Aspergillus fumigatus)) (UniProt Q50EL0).
T1 sequence (whole entry): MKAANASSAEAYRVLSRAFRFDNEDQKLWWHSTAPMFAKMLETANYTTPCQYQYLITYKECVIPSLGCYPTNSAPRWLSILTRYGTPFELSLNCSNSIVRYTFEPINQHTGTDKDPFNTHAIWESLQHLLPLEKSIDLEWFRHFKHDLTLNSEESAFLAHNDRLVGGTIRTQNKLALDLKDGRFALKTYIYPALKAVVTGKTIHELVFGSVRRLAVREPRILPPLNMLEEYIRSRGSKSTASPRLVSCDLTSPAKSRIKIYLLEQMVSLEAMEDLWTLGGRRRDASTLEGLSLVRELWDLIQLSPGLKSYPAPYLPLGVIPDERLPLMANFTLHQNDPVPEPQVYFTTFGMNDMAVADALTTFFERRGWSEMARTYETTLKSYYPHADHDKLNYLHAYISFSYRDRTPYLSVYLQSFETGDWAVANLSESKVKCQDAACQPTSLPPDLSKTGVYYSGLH
The series is described as follows: Substrate activity at recombinant N-terminal His6-fusion tagged Aspergillus fumigatus FgaPT2 expressed in Escherichia coli BL21 (DE3) assessed as alkylation of L-tryptophan by measuring product formation at pH 7.5 in Tris buffer after 16 hrs by RP-HPLC analysis. A digest of the protocol:
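The enzyme was codon-optimized and purified by Ni-NTA. Reaction: 1.2 mM alkyl-PP donor, 1 mM L-Trp, 5 μM FgaPT2 in 25 mM Tris pH 7.5, 5 mM MgCl2, 50 mM KCl, 35 °C for 16 h. It was quenched with an equal volume of methanol and centrifuged. Analysis was by RP-HPLC (C18, water/0.1% TFA–acetonitrile gradient, A254). Negative controls omitted the enzyme or the donor.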

For series [2], the system named is HCT-116. The series is described as follows: Cytotoxicity against human HCT116 cells incubated for 48 hrs by Celltiter-blue assay. The series is classed as cell-based. Particulars: HCT-116, 48 h. In short, it runs like this:
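HCT-116 cells, 2.0e3 per well in McCoy's medium, grown 24 h. A baseline CellTiter-Blue reading (90 min, 37 °C; ex 544/em 590 nm) was taken at treatment. Serial dilutions were added at 4X in medium and incubated 48 h, then read again with CellTiter-Blue. Growth was expressed relative to untreated cells, four-parameter dose-response fit to IC50, n = 2, Taxol internal control.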

Substrate in series [3]: O=P(O)(O)OP(=O)(O)OCc1ccccc1
As to conditions: Aspergillus fumigatus Af293.

Substrate in series [4]: C/C=C/COP(=O)(O)OP(=O)(O)O
Particulars: Aspergillus fumigatus Af293.

Substrate in series [5]: O=P(O)(O)OP(=O)(O)OCC=C1CCCC1
As to conditions: Aspergillus fumigatus Af293.

Substrate in series [6]: C=C/C=C(\C)COP(=O)(O)OP(=O)(O)O
As to conditions: Aspergillus fumigatus Af293.

Substrate in series [7]: CC(C)=C/C=C/COP(=O)(O)OP(=O)(O)O
As to conditions: Aspergillus fumigatus Af293.

Substrate in series [8]: COc1ccccc1COP(=O)(O)OP(=O)(O)O
Particulars: Aspergillus fumigatus Af293.

Substrate in series [9]: O=P(O)(O)OP(=O)(O)OCc1ccc(F)cc1
Particulars: Aspergillus fumigatus Af293.

Substrate in series [10]: O=P(O)(O)OP(=O)(O)OCC1=CCCCC1
Particulars: Aspergillus fumigatus Af293.

Substrate in series [11]: C/C(Br)=C/COP(=O)(O)OP(=O)(O)O
As to conditions: Aspergillus fumigatus Af293.

Substrate in series [12]: O=P(O)(O)OP(=O)(O)OCc1ccc(Cl)cc1
As to conditions: Aspergillus fumigatus Af293.

Substrate in series [13]: CC/C(C)=C/COP(=O)(O)OP(=O)(O)O
Particulars: Aspergillus fumigatus Af293.

Substrate in series [14]: CCC(=CCOP(=O)(O)OP(=O)(O)O)CC
As to conditions: Aspergillus fumigatus Af293.

Substrate in series [15]: COc1cccc(COP(=O)(O)OP(=O)(O)O)c1
As to conditions: Aspergillus fumigatus Af293.

Substrate in series [16]: C=C/C=C/COP(=O)(O)OP(=O)(O)O
As to conditions: Aspergillus fumigatus Af293.

Substrate in series [17]: C/C=C/C=C(\C)COP(=O)(O)OP(=O)(O)O
As to conditions: Aspergillus fumigatus Af293.

Substrate in series [18]: O=P(O)(O)OP(=O)(O)OCC=C1CCCCC1
Particulars: Aspergillus fumigatus Af293.

Substrate in series [19]: C/C(Cl)=C/COP(=O)(O)OP(=O)(O)O
As to conditions: Aspergillus fumigatus Af293.

Substrate in series [20]: O=P(O)(O)OP(=O)(O)OCc1ccc(Br)cc1
As to conditions: Aspergillus fumigatus Af293.

Substrate in series [21]: O=P(O)(O)OP(=O)(O)OCc1ccccc1
Particulars: Aspergillus fumigatus Af293. The source holds these as a separate data set.

Substrate in series [22]: C/C=C/COP(=O)(O)OP(=O)(O)O
Particulars: Aspergillus fumigatus Af293. This is another data set of the same source.

Substrate in series [23]: O=P(O)(O)OP(=O)(O)OCC=C1CCCC1
As to conditions: Aspergillus fumigatus Af293. This is another data set of the same source.

Substrate in series [24]: C=C/C=C(\C)COP(=O)(O)OP(=O)(O)O
Particulars: Aspergillus fumigatus Af293. The source holds these as a separate data set.

Substrate in series [25]: CC(C)=C/C=C/COP(=O)(O)OP(=O)(O)O
Particulars: Aspergillus fumigatus Af293. This is another data set of the same source.

Substrate in series [26]: COc1ccccc1COP(=O)(O)OP(=O)(O)O
As to conditions: Aspergillus fumigatus Af293. This is another data set of the same source.

Substrate in series [27]: O=P(O)(O)OP(=O)(O)OCc1ccc(F)cc1
As to conditions: Aspergillus fumigatus Af293. This is another data set of the same source.

Substrate in series [28]: O=P(O)(O)OP(=O)(O)OCC1=CCCCC1
As to conditions: Aspergillus fumigatus Af293. This is another data set of the same source.

Substrate in series [29]: O=P(O)(O)OP(=O)(O)OCc1ccc(Cl)cc1
As to conditions: Aspergillus fumigatus Af293. The source holds these as a separate data set.

Substrate in series [30]: CC/C(C)=C/COP(=O)(O)OP(=O)(O)O
Particulars: Aspergillus fumigatus Af293. The source holds these as a separate data set.

Substrate in series [31]: CCC(=CCOP(=O)(O)OP(=O)(O)O)CC
As to conditions: Aspergillus fumigatus Af293. This is another data set of the same source.

Substrate in series [32]: COc1cccc(COP(=O)(O)OP(=O)(O)O)c1
Particulars: Aspergillus fumigatus Af293. The source holds these as a separate data set.

Substrate in series [33]: C=C/C=C/COP(=O)(O)OP(=O)(O)O
Particulars: Aspergillus fumigatus Af293. The source holds these as a separate data set.

Substrate in series [34]: C/C=C/C=C(\C)COP(=O)(O)OP(=O)(O)O
As to conditions: Aspergillus fumigatus Af293. The source holds these as a separate data set.

Substrate in series [35]: O=P(O)(O)OP(=O)(O)OCC=C1CCCCC1
Particulars: Aspergillus fumigatus Af293. The source holds these as a separate data set.

Substrate in series [36]: C/C(Cl)=C/COP(=O)(O)OP(=O)(O)O
As to conditions: Aspergillus fumigatus Af293. This is another data set of the same source.

Substrate in series [37]: O=P(O)(O)OP(=O)(O)OCc1ccc(Br)cc1
Particulars: Aspergillus fumigatus Af293. This is another data set of the same source.

Substrate in series [38]: O=P(O)(O)OP(=O)(O)OCc1ccccc1
As to conditions: Aspergillus fumigatus Af293. This is another data set of the same source.

Substrate in series [39]: C/C=C/COP(=O)(O)OP(=O)(O)O
As to conditions: Aspergillus fumigatus Af293. The source holds these as a separate data set.

Substrate in series [40]: O=P(O)(O)OP(=O)(O)OCC=C1CCCC1
As to conditions: Aspergillus fumigatus Af293. The source holds these as a separate data set.

Substrate in series [41]: COc1ccccc1COP(=O)(O)OP(=O)(O)O
As to conditions: Aspergillus fumigatus Af293. This is another data set of the same source.

Substrate in series [42]: O=P(O)(O)OP(=O)(O)OCc1ccc(F)cc1
As to conditions: Aspergillus fumigatus Af293. The source holds these as a separate data set.

Substrate in series [43]: CCC(=CCOP(=O)(O)OP(=O)(O)O)CC
As to conditions: Aspergillus fumigatus Af293. This is another data set of the same source.

Substrate in series [44]: COc1cccc(COP(=O)(O)OP(=O)(O)O)c1
Particulars: Aspergillus fumigatus Af293. This is another data set of the same source.

Substrate in series [45]: O=P(O)(O)OP(=O)(O)OCC=C1CCCCC1
Particulars: Aspergillus fumigatus Af293. This is another data set of the same source.

Substrate in series [46]: O=P(O)(O)OP(=O)(O)OCc1ccc(Br)cc1
Particulars: Aspergillus fumigatus Af293. This is another data set of the same source.

On to `CC(=O)COP(=O)(O)OP(=O)(O)O`, for which, in series [1], the result was inactive.

Turning to `C=C(C)COP(=O)(O)OP(=O)(O)O`, the outcome in [1] was inactive.

`O=C1NC(O)c2c1c1c3cc(CC=C4CCCCC4)ccc3[nH]c1c1[nH]c3ccccc3c21` (stereo not given) yielded a 50% inhibitory concentration (IC50) in series [2] of 31 µM.

As for `COc1cc(COP(=O)(O)OP(=O)(O)O)cc(OC)c1OC`, the result in [1] was inactive.

Take `COc1ccc(COP(=O)(O)OP(=O)(O)O)cc1OC`: the outcome in series [1] was inactive.

In series [2], `O=C1NC(O)c2c1c1c3cc(CC4=CCCCC4)ccc3[nH]c1c1[nH]c3ccccc3c21` (stereo not given) had an IC50 of 61 µM.

For `O=[N+]([O-])c1ccc(COP(=O)(O)OP(=O)(O)O)cc1`, the outcome in series [1] was inactive.

With `O=C1NC(O)c2c1c1c3cc(CC=C4CCCC4)ccc3[nH]c1c1[nH]c3ccccc3c21` (stereo not given), in series [2], the IC50 came out at 58 µM.

On to `COc1ccc(COP(=O)(O)OP(=O)(O)O)cc1`, for which the result in series [1] was inactive.

In [2], `CCC(=CCc1ccc2[nH]c3c4[nH]c5ccccc5c4c4c(c3c2c1)C(=O)NC4O)CC` (stereo not given) showed an IC50 of 35 µM.

Take `O=C1NC(O)c2c1c1c3ccccc3[nH]c1c1[nH]c3ccccc3c21` (stereo not given): in [2], inhibition was half-maximal at 11 µM (IC50).

With `CC/C(C)=C/Cc1ccc2[nH]c3c4[nH]c5ccccc5c4c4c(c3c2c1)C(=O)NC4O` (stereo not given), in [2], the IC50 came out at 38 µM.

Turning to `Cc1ccc(COP(=O)(O)OP(=O)(O)O)cc1`, the result in [1] was inactive.

In [2], `CC(C)=CCc1ccc2[nH]c3c4[nH]c5ccccc5c4c4c(c3c2c1)C(=O)NC4O` (stereo not given) had an IC50 of 62 µM.

For `O=P(O)(O)OP(=O)(O)OCc1cc(F)cc(F)c1`, the outcome in series [1] was inactive.

Regarding `COc1ccc(COP(=O)(O)OP(=O)(O)O)c(OC)c1`, the outcome in series [1] was inactive.

B1: Tryptophan dimethylallyltransferase (Neosartorya fumigata (strain ATCC MYA-4609 / Af293 / CBS 101355 / FGSCA1100) (Aspergillus fumigatus)), Q50EL0 (protein)
chain: T1 sequence (whole entry)
Regarding B1, the kcat/Km in [3] was 103 M⁻¹ s⁻¹; in [4] it was 65 M⁻¹ s⁻¹; in series [5] it was 267 M⁻¹ s⁻¹; in [6], 267 M⁻¹ s⁻¹; in series [7], 433 M⁻¹ s⁻¹; in series [8], 56.7 M⁻¹ s⁻¹. The kcat/Km in series [9] amounted to 11.5 M⁻¹ s⁻¹; in series [10], 16.7 M⁻¹ s⁻¹; in series [11], 21.7 M⁻¹ s⁻¹; in series [12], 7.67 M⁻¹ s⁻¹; in [13], 350 M⁻¹ s⁻¹; in series [14], 283 M⁻¹ s⁻¹. The kcat/Km came to 3.83 M⁻¹ s⁻¹ in series [15]; 650 M⁻¹ s⁻¹ in [16]; 200 M⁻¹ s⁻¹ in series [17]; 36.7 M⁻¹ s⁻¹ in series [18]; 41.7 M⁻¹ s⁻¹ in [19]; 7 M⁻¹ s⁻¹ in series [20]. Further, the kcat in series [21] was 0.0227 s⁻¹; in series [22], 0.0095 s⁻¹; in series [23], 0.084 s⁻¹; in series [24] it was 0.337 s⁻¹; in series [25], 0.467 s⁻¹; in series [26], 0.0322 s⁻¹. Moreover, the kcat worked out at 0.0046 s⁻¹ in series [27]; 0.00267 s⁻¹ in [28]; 0.00327 s⁻¹ in series [29]; 0.165 s⁻¹ in series [30]; 0.108 s⁻¹ in [31]; 0.00283 s⁻¹ in series [32]. In addition, the kcat is 0.433 s⁻¹ in [33]; 0.282 s⁻¹ in series [34]; 0.0533 s⁻¹ in series [35]; 0.0217 s⁻¹ in series [36]; 0.00223 s⁻¹ in series [37]. In addition, the Km came to 220 µM in [38]; 140 µM in series [39]; 310 µM in series [40]; 570 µM in series [41]; 400 µM in series [42]; 370 µM in series [43]. In addition, the values for the Km in [44], in series [45] and in series [46] were 730 µM, 1400 µM and 320 µM, respectively.
